# Laboratory results taken from ChEMBL document CHEMBL4602702, “Red-Emitting Dibenzodiazepinone Derivatives as Fluorescent Dualsteric Probes for the Muscarinic Acetylcholine M2 Receptor” (J Med Chem, 2020).
# Activity calls are given as the source filed them. The rule behind the calls is not given here.
# Key:
# [1] = molecular target: T1, Muscarinic acetylcholine receptor M2 (Homo sapiens, UniProt P08172); experiment: Antagonist activity at human muscarinic M2 receptor expressed in HEK293 cells co-expressing HA-Galphaq/i5 assessed as inhibition of carbachol-induced IP1 accumulation at 37 degree C pre-incubated for 30 mins followed by carbachol addition and measured after 60 mins by HTRF assay; format: functional, cell-based
# T1 sequence (P08172 whole entry): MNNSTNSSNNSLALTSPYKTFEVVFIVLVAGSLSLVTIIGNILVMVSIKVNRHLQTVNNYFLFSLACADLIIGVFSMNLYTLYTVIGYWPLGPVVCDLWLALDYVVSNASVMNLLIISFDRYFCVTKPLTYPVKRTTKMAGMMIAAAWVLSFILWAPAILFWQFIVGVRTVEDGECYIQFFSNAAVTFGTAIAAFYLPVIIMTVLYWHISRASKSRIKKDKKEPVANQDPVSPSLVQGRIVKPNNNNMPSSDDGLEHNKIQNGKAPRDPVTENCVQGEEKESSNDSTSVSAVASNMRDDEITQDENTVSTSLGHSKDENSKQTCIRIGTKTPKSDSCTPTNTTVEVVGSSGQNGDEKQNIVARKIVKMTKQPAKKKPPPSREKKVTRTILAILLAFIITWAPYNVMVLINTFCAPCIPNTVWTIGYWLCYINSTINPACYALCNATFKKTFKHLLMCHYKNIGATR
# [2] = molecular target: T1, Muscarinic acetylcholine receptor M2; experiment: Displacement of [3H]-NMS from human muscarinic M2 receptor stably expressed in CHO-K9 cells by radioligand competitive binding assay; format: cell-based
# In short: (§1)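 Equilibrium competition binding at live CHO-hMxR cells with [3H]NMS at M1 0.2, M2 0.2, M3 0.2, M4 0.1, M5 0.3 nM. […] Four-parameter logistic fit converted to pKi; at least three experiments in triplicate (some two).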
# [3] = molecular target: Muscarinic acetylcholine receptor M3 (Homo sapiens, UniProt P20309); experiment: Displacement of [3H]-NMS from human muscarinic M3 receptor stably expressed in CHO-K9 cells by radioligand competitive binding assay; format: cell-based; in short: as §1
# Chain of Muscarinic acetylcholine receptor M3 (P20309 whole entry): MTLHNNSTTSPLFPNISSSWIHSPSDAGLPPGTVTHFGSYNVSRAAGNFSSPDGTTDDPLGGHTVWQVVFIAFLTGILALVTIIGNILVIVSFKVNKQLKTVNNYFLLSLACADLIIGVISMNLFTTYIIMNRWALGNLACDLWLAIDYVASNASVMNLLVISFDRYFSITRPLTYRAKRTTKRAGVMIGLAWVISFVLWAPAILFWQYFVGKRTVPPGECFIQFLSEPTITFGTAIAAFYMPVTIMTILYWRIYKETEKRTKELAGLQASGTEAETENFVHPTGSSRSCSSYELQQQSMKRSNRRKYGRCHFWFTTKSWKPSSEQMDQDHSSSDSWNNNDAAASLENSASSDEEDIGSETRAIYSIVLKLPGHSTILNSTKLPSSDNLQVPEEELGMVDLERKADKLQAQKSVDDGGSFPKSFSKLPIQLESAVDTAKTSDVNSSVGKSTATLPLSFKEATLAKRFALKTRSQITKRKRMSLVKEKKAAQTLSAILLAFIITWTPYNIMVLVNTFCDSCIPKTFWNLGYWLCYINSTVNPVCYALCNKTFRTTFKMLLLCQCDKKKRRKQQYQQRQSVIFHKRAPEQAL
# [4] = molecular target: T2, Muscarinic acetylcholine receptor M4 (Homo sapiens, UniProt P08173); experiment: Displacement of [3H]-NMS from human muscarinic M4 receptor stably expressed in CHO-K9 cells by radioligand competitive binding assay; format: cell-based; in short: as §1
# T2 sequence (P08173 whole entry): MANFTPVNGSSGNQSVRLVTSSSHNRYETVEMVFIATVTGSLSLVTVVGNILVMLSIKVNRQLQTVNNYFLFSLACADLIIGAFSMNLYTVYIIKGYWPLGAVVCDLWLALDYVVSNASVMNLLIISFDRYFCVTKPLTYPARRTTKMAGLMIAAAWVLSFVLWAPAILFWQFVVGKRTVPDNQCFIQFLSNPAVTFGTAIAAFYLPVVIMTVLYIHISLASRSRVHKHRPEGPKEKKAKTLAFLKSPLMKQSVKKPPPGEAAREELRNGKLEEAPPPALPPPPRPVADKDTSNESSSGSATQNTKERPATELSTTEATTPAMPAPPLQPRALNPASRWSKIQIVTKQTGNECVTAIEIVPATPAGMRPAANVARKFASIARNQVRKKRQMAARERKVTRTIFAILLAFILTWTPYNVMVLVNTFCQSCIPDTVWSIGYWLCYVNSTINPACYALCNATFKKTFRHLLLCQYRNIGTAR
# [5] = molecular target: T3, Muscarinic acetylcholine receptor M5 (Homo sapiens, UniProt P08912); experiment: Displacement of [3H]-NMS from human muscarinic M5 receptor stably expressed in CHO-K9 cells by radioligand competitive binding assay; format: cell-based; in short: as §1
# T3 sequence (P08912 whole entry): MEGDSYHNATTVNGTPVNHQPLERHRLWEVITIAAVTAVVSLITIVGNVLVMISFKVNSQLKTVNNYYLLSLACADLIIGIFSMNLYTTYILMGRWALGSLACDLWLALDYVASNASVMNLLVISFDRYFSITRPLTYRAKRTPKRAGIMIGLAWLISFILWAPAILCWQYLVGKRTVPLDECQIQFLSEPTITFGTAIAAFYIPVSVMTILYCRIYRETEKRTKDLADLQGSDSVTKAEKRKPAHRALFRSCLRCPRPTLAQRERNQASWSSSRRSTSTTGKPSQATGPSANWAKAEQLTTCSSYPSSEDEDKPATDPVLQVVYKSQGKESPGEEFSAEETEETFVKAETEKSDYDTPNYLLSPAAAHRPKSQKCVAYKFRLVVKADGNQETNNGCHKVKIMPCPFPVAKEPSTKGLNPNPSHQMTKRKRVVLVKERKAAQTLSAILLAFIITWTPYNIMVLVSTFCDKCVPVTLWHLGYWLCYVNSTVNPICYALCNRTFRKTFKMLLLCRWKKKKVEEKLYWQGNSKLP
# [6] = molecular target: T4, Muscarinic acetylcholine receptor M2 (Homo sapiens) (UniProt P08172); experiment: Agonist activity at human muscarinic M2 receptor expressed in HEK293 cells co-expressing HA-Galphaq/i5 assessed as induction of Galphaq/i5-mediated IP1 accumulation by HTRF assay; format: functional, cell-based
# T4 sequence (whole entry): T1 sequence (P08172 whole entry)
# In short: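 HEK-293 cells transiently co-transfected with hM2R and hybrid Gαqi5-HA, run in agonist mode at 37 °C; IP1 accumulation measured. Carbachol control from 14 independent experiments in duplicate; test ligands from three or four independent experiments in duplicate.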
# [7] = molecular target: T1, Muscarinic acetylcholine receptor M2; experiment: Binding affinity to human muscarinic M2 receptor expressed in CHO-K9 cells incubated in dark measured after 60 mins by Hoechst H33342 dye based confocal plate reader assay; format: cell-based
# In short: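 Live CHO-hMxR cells (M1 or M2) incubated with fluorescent ligand at 22 °C in the dark for 1 h, washed, then imaged at once by high-content confocal plate reader.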
# [8] = molecular target: T4, Muscarinic acetylcholine receptor M2 (Homo sapiens); experiment: Binding affinity to human muscarinic M2 receptor expressed in CHO-K9 cells assessed as observed association rate constant at 22 +/- 1 degree C incubated under shaking condition in dark for 1 to 300 mins by flow cytometric saturation binding study; format: cell-based
# [9] = molecular target: T4, Muscarinic acetylcholine receptor M2 (Homo sapiens); experiment: Binding affinity to human muscarinic M2 receptor expressed in CHO-K9 cells assessed as association rate constant at 22 +/- 1 degree C incubated under shaking condition in dark for 1 to 300 mins by flow cytometric saturation binding study; format: cell-based
# [10] = molecular target: T4, Muscarinic acetylcholine receptor M2 (Homo sapiens); experiment: Competitive binding affinity to human muscarinic M2 receptor expressed in CHO-K9 cells assessed as rightward shift of saturation isotherm resulting in Schild regression in presence of increasing concentration of W84 by Schild-like analysis; format: cell-based
# In short: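 High-content imaging saturation binding of fluorescent ligand at intact CHO-hM2R cells in the presence of increasing concentrations of the allosteric modulator W84. Rightward shifts (ΔpKd) plotted as log(r−1) vs log[modulator], with r = 10^ΔpKd. Three independent experiments in triplicate.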
# [11] = molecular target: T4, Muscarinic acetylcholine receptor M2 (Homo sapiens); experiment: Binding affinity to human muscarinic M2 receptor expressed in CHO-K9 cells assessed as increase in intracellular fluorescence intensity at 30 nM incubated for 45 mins by confocal microscopy
Compound,IC50 [1],Ki [2],Ki [3],Ki [4],Ki [5],Activity [6],Kd ([7]; read-out: Kd),Kd ([7]; read-out: pKd (converted)),K [8],K [9],Activity [10],Activity [11]
CC1(C)C(/C=C/C=C/C=C2/N(CCCCCC(=O)NCCN3CCN(CCCCC4CCN(CC(=O)N5c6ccccc6NC(=O)c6ccccc65)CC4)CC3)c3ccc(S(=O)(=O)O)cc3C2(C)C)=[N+](CCCCS(=O)(=O)[O-])c2ccccc21.O=C(O)C(F)(F)F.O=C(O)C(F)(F)F,224 nM,0.525 nM,81.3 nM,2.14 nM,135 nM,inactive,5.3 nM,4.68 nM,0.014 min⁻¹,158000 M⁻¹ s⁻¹,Active,Active
CC1(C)C(/C=C/C=C/C=C2/N(CCCCCC(=O)NCCNC(=O)CCc3cn(CCCCC4CCN(CC(=O)N5c6ccccc6NC(=O)c6ccccc65)CC4)cn3)c3ccc(S(=O)(=O)O)cc3C2(C)C)=[N+](CCCCS(=O)(=O)[O-])c2ccccc21.O=C(O)C(F)(F)F,355 nM,0.794 nM,155 nM,4.47 nM,166 nM,inactive,12.6 nM,11.5 nM,0.026 min⁻¹,61700 M⁻¹ s⁻¹,Active,Active
CC1(C)C(/C=C/C=C/C=C2/N(CCCCCC(=O)NCc3cc(C(=O)NCCNC(=O)CCc4cn(CCCCC5CCN(CC(=O)N6c7ccccc7NC(=O)c7ccccc76)CC5)cn4)cc(C(=O)NCCNC(=O)CCc4cn(CCCCC5CCN(CC(=O)N6c7ccccc7NC(=O)c7ccccc76)CC5)cn4)c3)c3ccc(S(=O)(=O)O)cc3C2(C)C)=[N+](CCCCS(=O)(=O)[O-])c2ccccc21.O=C(O)C(F)(F)F.O=C(O)C(F)(F)F.O=C(O)C(F)(F)F,24 nM,0.631 nM,75.9 nM,2.88 nM,407 nM,inactive,2.9 nM,5.62 nM,0.024 min⁻¹,81700 M⁻¹ s⁻¹,Active,Active
